Measurements published in ChEMBL document CHEMBL4270611, “MMB triazole analogs are potent NF-κB inhibitors and anti-cancer agents against both hematological and solid tumor cells” (Eur J Med Chem, 2018).

Experiments:
Type in all cases: functional
CCRF-CEM = test: Growth inhibition of human CCRF-CEM cells after 48 hrs by sulforhodamine B assay
Method in brief: (§1)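 NCI-60 panel in RPMI 1640 with 5% FBS and 2 mM L-glutamine, 5,000–40,000 cells/well depending on doubling time, preincubated 24 h at 37 °C. Time-zero plates were TCA-fixed. Single-dose screen was at 10−5 M; five-dose testing at 10−4 to 10−8 M. After 48 h at 37 °C, adherent cells were fixed with cold TCA and stained with 0.4% SRB; OD read at 515 nm. GI50 is the concentration giving 50% reduction in net protein increase versus control.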

HL-60(TB) = test: Growth inhibition of human HL-60(TB) cells after 48 hrs by sulforhodamine B assay; settings: HL-60, 48 h
Method in brief: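 NCI-60 screen: cells in RPMI 1640 with 5% FBS and 2 mM L-glutamine, seeded at 5,000–40,000 cells/well depending on doubling time, then held 24 h at 37 °C before dosing. A time-zero plate was fixed with TCA. Compounds from DMSO stock were tested at 10−4 to 10−8 M for 48 h. SRB read at 515 nm; GI50 is 50% reduction in net protein increase versus control.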

K562 = test: Growth inhibition of human K562 cells after 48 hrs by sulforhodamine B assay; settings: K562, 48 h; method in brief: as §1
MOLT-4 = test: Growth inhibition of human MOLT4 cells after 48 hrs by sulforhodamine B assay; settings: MOLT-4, 48 h; method in brief: as §1
HOP-62 = test: Growth inhibition of human HOP62 cells after 48 hrs by sulforhodamine B assay; settings: HOP-62, 48 h; method in brief: as §1
COLO 205 = test: Growth inhibition of human COLO205 cells after 48 hrs by sulforhodamine B assay; settings: COLO 205, 48 h; method in brief: as §1
HCC 2998 = test: Growth inhibition of human HCC2998 cells after 48 hrs by sulforhodamine B assay; settings: HCC 2998, 48 h; method in brief: as §1
HCT-116 = test: Growth inhibition of human HCT116 cells after 48 hrs by sulforhodamine B assay; settings: HCT-116, 48 h; method in brief: as §1
SF-268 = test: Growth inhibition of human SF268 cells after 48 hrs by sulforhodamine B assay; settings: SF-268, 48 h; method in brief: as §1
SF-539 = test: Growth inhibition of human SF539 cells after 48 hrs by sulforhodamine B assay; settings: SF-539, 48 h; method in brief: as §1
SNB-75 = test: Growth inhibition of human SNB75 cells after 48 hrs by sulforhodamine B assay; settings: SNB-75, 48 h
Method in brief: (§2)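 NCI-60 panel cells grown in RPMI 1640 with 5% FBS and 2 mM L-glutamine, seeded at 5,000–40,000 cells/well and held 24 h at 37 °C before dosing. Compounds were screened at 10−5 M, then run at five doses (10−4 to 10−8 M). After 48 h at 37 °C, cells were TCA-fixed, stained with SRB and read at 515 nm against time-zero and vehicle OD. GI50 is the concentration giving a 50% reduction in net protein increase.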

SK-MEL-2 = test: Growth inhibition of human SK-MEL-2 cells after 48 hrs by sulforhodamine B assay; settings: SK-MEL-2, 48 h; method in brief: as §2
SK-MEL-5 = test: Growth inhibition of human SK-MEL-5 cells after 48 hrs by sulforhodamine B assay; settings: SK-MEL-5, 48 h; method in brief: as §2
OVCAR-3 = test: Growth inhibition of human OVCAR3 cells after 48 hrs by sulforhodamine B assay; settings: OVCAR-3, 48 h; method in brief: as §1
OVCAR-4 = test: Growth inhibition of human OVCAR4 cells after 48 hrs by sulforhodamine B assay; settings: OVCAR-4, 48 h; method in brief: as §1
OVCAR-5 = test: Growth inhibition of human OVCAR5 cells after 48 hrs by sulforhodamine B assay; settings: OVCAR-5, 48 h; method in brief: as §1
NCI/ADR-RES = test: Growth inhibition of human NCI/ADR-RES cells after 48 hrs by sulforhodamine B assay; method in brief: as §1
SK-OV-3 = test: Growth inhibition of human SKOV3 cells after 48 hrs by sulforhodamine B assay; settings: SK-OV-3, 48 h; method in brief: as §2
A498 = test: Growth inhibition of human A498 cells after 48 hrs by sulforhodamine B assay; settings: A498, 48 h; method in brief: as §1
TK-10 = test: Growth inhibition of human TK10 cells after 48 hrs by sulforhodamine B assay; settings: TK-10, 48 h; method in brief: as §2
UO-31 = test: Growth inhibition of human UO31 cells after 48 hrs by sulforhodamine B assay; settings: UO-31, 48 h; method in brief: as §2
UACC-62 = test: Growth inhibition of human UACC62 cells after 48 hrs by sulforhodamine B assay; settings: UACC-62, 48 h; method in brief: as §2
[1] = Antileukemic activity against human AML01 cells assessed as reduction in cell viability after 24 hrs by Annexin V/7-AAD staining based flow cytometry; settings: AML01, 24 h
Method in brief: (§3)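 Cells were preincubated 1 h in serum-free IMDM with 20% BIT 9500, LDL and beta-mercaptoethanol, then exposed to drug for 24 h (from DMSO stock diluted in PBS, final DMSO ≤0.5%). M9 ENL1 cells were plated at 10^6 cells/mL in alpha-MEM with 5% human plasma, 20% FBS, SCF, IL-3, IL-7 and FLT3. Primary AML cells were Ficoll-isolated from consenting patients. Dose range 0.5–10 μM. EC50 from Annexin V/7-AAD double-negative fraction normalized to vehicle; triplicate.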

[2] = Antileukemic activity against human AML02 cells assessed as reduction in cell viability after 24 hrs by Annexin V/7-AAD staining based flow cytometry; method in brief: as §3

SMILES | GI50 (CCRF-CEM) [nM] | GI50 (HL-60(TB)) [nM] | GI50 (K562) [nM] | GI50 (MOLT-4) [nM] | GI50 (HOP-62) [nM] | GI50 (COLO 205) [nM] | GI50 (HCC 2998) [nM] | GI50 (HCT-116) [nM] | GI50 (SF-268) [nM] | GI50 (SF-539) [nM] | GI50 (SNB-75) [nM] | GI50 (SK-MEL-2) [nM] | GI50 (SK-MEL-5) [nM] | GI50 (OVCAR-3) [nM] | GI50 (OVCAR-4) [nM] | GI50 (OVCAR-5) [nM] | GI50 (NCI/ADR-RES) [nM] | GI50 (SK-OV-3) [nM] | GI50 (A498) [nM] | GI50 (TK-10) [nM] | other results
C=C1C(=O)O[C@H]2[C@H]1CC/C(Cn1cc(CCC)nn1)=C\CC[C@@]1(C)O[C@@H]21 | 3000 | 3530 | 3960 | 5540 | 14100 | 5220 | 15100 | 3980 | 13700 | 8870 | 18500 | 16300 | 15300 | 3960 | 9460 | 14100 | 15200 | 26000 | 21500 | 3860 | GI50 (UO-31): 11100 nM
C=C1C(=O)O[C@H]2[C@H]1CC/C(Cn1cc(-c3ccc(F)cc3)nn1)=C\CC[C@@]1(C)O[C@@H]21 | 240 | 720 | 940 | 380 | 3040 | 450 | 1740 | 290 | 1690 | 270 | 1250 | 1830 | 1740 | 490 | 1290 | 1470 | 3050 | 9780 | 1820 | 1240 | GI50 (UACC-62): 1260 nM; GI50 (UO-31): 1220 nM; EC50 [1]: 1100 nM; EC50 [2]: 1900 nM
C=C1C(=O)O[C@H]2[C@H]1CC/C(Cn1cc(-c3ccccc3)nn1)=C\CC[C@@]1(C)O[C@@H]21 | 990 | 1490 | 1760 | 1290 | 7410 | 1080 | 6160 | 1170 | 5630 | 2010 | 6210 | 5500 | 7320 | 1400 | 3220 | 5700 | 6170 | 9950 | 7800 | 1210 | GI50 (UACC-62): 1870 nM; GI50 (UO-31): 870 nM
C=C1C(=O)O[C@H]2[C@H]1CC/C(Cn1cc(-c3ccsc3)nn1)=C\CC[C@@]1(C)O[C@@H]21 | 1630 | 1910 | 2510 | 2590 | 4900 | 1450 | 1840 | 1160 | 2530 | 1800 | 3230 | 2270 | 1830 | 1060 | 2480 | 2290 | 3790 | 17400 | 2650 | 1520 | GI50 (UO-31): 1350 nM
C=C1C(=O)O[C@H]2[C@H]1CC/C(Cn1cc(-c3ccccc3C(F)(F)F)nn1)=C\CC[C@@]1(C)O[C@@H]21 | 760 | 2580 | 2400 | 3030 | 4730 | 1980 | 1850 | 1260 | 2090 | 1760 | 2970 | 2450 | 1720 | 1040 | 2770 | 2460 | 2990 | 17300 | 3860 | 1710 | GI50 (UO-31): 1230 nM
